Lmaj promast: inhibitors of Leishmania major promastigote growth; Leishmania major promastigotes, resazurin fluorescence viability; 200,000 tested, 9% active; inhibition, % at 10 µM; in the data active means inhibition above about 50%;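 further: promastigotes grown with compound for 44 hours at 28 °C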
Cl transport mod: KCC2 (human) Cl- transport modulation; AID 1456; KCC2 cells, thallium flux FluoZin-2 fluorescence; 190,000 tested, 2.2% active; Q9H2X9; B-score of Tl+ flux slope (higher = more flux/activation; lower = inhibition) at 10 µM;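 active means thallium flux slope and its plate-corrected score both differing from the plate sample mean at a set confidence after two filtering rounds, in either direction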;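 further: slope of fluorescence scaled to starting intensity during 10 to 20 s after thallium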
Diaphorase inh: counter-screen for diaphorase-based assays: diaphorase inhibitors and chemical oxidizers; 190,000 tested, 0.69% active; diaphorase resazurin-to-resorufin fluorescence, NADH, 16 min; bacterial (C. kluyveri) enzyme, not human; inhibition, % at 20 µM;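 active means primary screen inhibition at 20 µM above a set limit, cut at about 50% in these data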
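Benchmarks: positive control wells lacking NADH, neutral wells with DMSO only. System: bacterial diaphorase enzyme (C. kluyveri). Input: 0.14 U/mL diaphorase, enzyme working solution. Detection: resorufin fluorescence, excitation 544 nm, emission 590 nm. Times: 16-min room-temperature incubation before reading.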
ROMK mod: modulators of human ROMK potassium channel; 130,000 tested, 2% active; B-score at 10 µM; Tet-inducible ROMK, thallium flux fluorescence; actives lie on both sides;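 active means signal ratio slope over the read window, or its plate-corrected B-score, at least 3 SD from the plate mean, either direction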;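 further: B-score of the F/F0 ratio slope over 7 to 12 s after thallium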
Target sequence (P48048 whole entry, looked up): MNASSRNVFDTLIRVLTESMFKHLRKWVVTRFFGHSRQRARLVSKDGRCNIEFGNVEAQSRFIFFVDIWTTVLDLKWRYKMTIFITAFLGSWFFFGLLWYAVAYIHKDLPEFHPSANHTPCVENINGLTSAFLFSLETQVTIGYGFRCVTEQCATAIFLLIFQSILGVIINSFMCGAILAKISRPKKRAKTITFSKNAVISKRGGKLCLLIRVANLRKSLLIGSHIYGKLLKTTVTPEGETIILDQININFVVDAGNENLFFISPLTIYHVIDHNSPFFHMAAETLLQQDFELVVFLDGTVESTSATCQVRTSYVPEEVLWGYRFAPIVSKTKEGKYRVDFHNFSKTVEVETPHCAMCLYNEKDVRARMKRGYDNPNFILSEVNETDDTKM
Diaph act CS: counter-screen for diaphorase-based assays: diaphorase activators and chemical reducers; Diaphorase/resazurin coupled assay, resorufin fluorescence, 16 min; stronger effect = higher value; 1 = vehicle wells, 0 = NADH-free wells; activation factor at 20 µM; 190,000 tested, 0.005% active; AID 1229;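 active means diaphorase activity raised at least twofold by the compound at 20 µM; inactive means activation factor below 2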
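Test system: Clostridium kluyveri diaphorase, purified enzyme; input: enzyme 0.07 U/mL final; buffer or medium: 50 mM HEPES pH 7.4 with 4.542 mM MgCl2, 0.005% Tween 20; also added: 0.114 mM NADH and 0.1 mM resazurin, final amounts; schedule: 16 min enzyme reaction, ambient temperature; technique: fluorescence of resorufin, 544 nm excitation, 590 nm emission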
WT yeast gro inh: growth inhibition of WT yeast, mitochondrial fusion screen. mitochondrial fusion phenotypic screen, WT strain. inhibition, % at 10 µM. 190,000 tested, 2.1% active; in the data active means inhibition above about 58%; tested in S. cerevisiae
ROMK hit retest: retested hit modulating human ROMK potassium channel; shares compounds with ROMK mod; ROMK thallium flux, fluorescence ratio; stronger effect = lower value; normalized thallium flux (F/F0 slope) at 10 µM; 3,000 tested, 54% active; AID 1917;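 active means Flux at 10 µM at least 3 SD below or above vehicle control mean in one or both replicates; inconclusive means no clear call, values can overlap the other calls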
Numbers stand for hits. A selection: hits, their analogues and other compounds. The true share with any hit is near 12%.

How did Cc1ccc(-n2c3nc(=O)[nH]c(=O)c-3cc3cc([N+](=O)[O-])ccc32)cc1 do in these assays?
Lmaj promast: 95; Cl transport mod: inactive; Diaphorase inh: 74; ROMK mod: -6.6; Diaph act CS: inactive; WT yeast gro inh: inactive; ROMK hit retest: 0.038

How did c1ccc(-c2c(-c3ccccc3)n(Cc3ccco3)c3ncnc(NCCCn4ccnc4)c23)cc1 do in these assays?
Lmaj promast: 100.2; Diaphorase inh: inactive; ROMK mod: -3.91; Diaph act CS: inactive; WT yeast gro inh: 73.0; ROMK hit retest: inconclusive

How did CCCCCCCCCn1c2c(c(=N)c3c1CCC3)CCCC2 do in these assays?
Lmaj promast: 100.5; Cl transport mod: inactive; Diaphorase inh: inactive; ROMK mod: -3.38; Diaph act CS: inactive; WT yeast gro inh: inactive; ROMK hit retest: 0.0383

Results for COc1ccc(/C=N/NC(=S)Nc2cccc(C(=O)O)c2)cc1 ?
Lmaj promast: inactive; Cl transport mod: inactive; Diaphorase inh: inactive; ROMK mod: inactive; Diaph act CS: inactive; WT yeast gro inh: inactive

What do the screens show for `COc1ccc(Cn2nnnc2C(c2ccccc2Cl)N2CCN(C3CCCC3)CC2)cc1` (stereo not given)?
Lmaj promast: inactive; Diaphorase inh: inactive; ROMK mod: -4.85; Diaph act CS: inactive; WT yeast gro inh: inactive; ROMK hit retest: 0.0505

How did OCCN(CC(O)Cn1ccc2ccccc21)CC(O)Cn1ccc2ccccc21 (stereo not given) do in these assays?
Lmaj promast: inactive; Diaphorase inh: inactive; ROMK mod: -4.79; Diaph act CS: inactive; WT yeast gro inh: inactive; ROMK hit retest: 0.0558

How did CCCCN(CC)S(=O)(=O)c1ccc(C(=O)N(CCCN(C)C)c2nc3cc(C)cc(C)c3s2)cc1 do in these assays?
Lmaj promast: 100.1; Cl transport mod: inactive; Diaphorase inh: inactive; ROMK mod: -3.75; Diaph act CS: inactive; WT yeast gro inh: 95.8; ROMK hit retest: 0.0536

What do the screens show for `COc1ccc(C(C)=O)cc1CN1C(=O)NC2(CCCCC2)C1=O`?
Lmaj promast: inactive; Cl transport mod: inactive; Diaphorase inh: inactive; ROMK mod: 1.99; Diaph act CS: inactive; WT yeast gro inh: inactive; ROMK hit retest: inactive

What do the screens show for `CCOC(=O)CN(C(=O)CNC(=O)c1cccs1)C(C(=O)NC1CCCCC1)c1cccs1` (stereo not given)?
Lmaj promast: inactive; Cl transport mod: inactive; Diaphorase inh: inactive; Diaph act CS: inactive; WT yeast gro inh: inactive; ROMK hit retest: inactive

Results for Cc1ccc(-c2nc3c(c(=O)[nH]c(=O)n3CC(C)C)n2CC(C)C)cc1[N+](=O)[O-] ?
Lmaj promast: inactive; Cl transport mod: inactive; Diaphorase inh: inactive; ROMK mod: -3.61; Diaph act CS: inactive; WT yeast gro inh: inactive; ROMK hit retest: 0.056

What do the screens show for `CCOC(=O)N1CCN(C(=S)NC)CC1`?
Lmaj promast: inactive; Diaphorase inh: inactive; ROMK mod: inactive; Diaph act CS: inactive; WT yeast gro inh: inactive

What do the screens show for `CN1CCN(S(=O)(=O)c2cccc(C(=O)Nc3ccccc3N3CCOCC3)c2)CC1`?
Lmaj promast: inactive; Cl transport mod: inactive; Diaphorase inh: inactive; Diaph act CS: inactive; WT yeast gro inh: inactive

How did CCOc1ccc(CN2CCCC(CNC(=O)c3ccc(F)cc3)C2)cc1CO (stereo not given) do in these assays?
Lmaj promast: inactive; Cl transport mod: inactive; Diaphorase inh: inactive; ROMK mod: inactive; Diaph act CS: inactive; WT yeast gro inh: inactive

How did COc1ccc(S(=O)(=O)NCC(c2cccnc2)N2CCN(c3ccc(F)cc3)CC2)cc1C (stereo not given) do in these assays?
Lmaj promast: 96; Cl transport mod: inactive; Diaphorase inh: inactive; ROMK mod: -3.8; Diaph act CS: inactive; WT yeast gro inh: inactive; ROMK hit retest: inactive

Results for Cc1ccc2cc(C#N)c(SCC(=O)N3CCCc4ccccc43)nc2c1C ?
Lmaj promast: inactive; Cl transport mod: inactive; Diaphorase inh: inactive; Diaph act CS: inactive; WT yeast gro inh: inactive

How did CC(=O)OCC(OC(C)=O)C(OC(C)=O)C(OC(C)=O)C(=O)Nc1ccccc1 (stereo not given) do in these assays?
Lmaj promast: inactive; Cl transport mod: inactive; Diaphorase inh: inactive; ROMK mod: inactive; Diaph act CS: inactive; WT yeast gro inh: inactive

Results for Cc1cccc(C2c3[nH]c4ccccc4c3CCN2C(=O)c2nn(C)c(=O)c3ccccc23)n1 (stereo not given) ?
Lmaj promast: inactive; Cl transport mod: inactive; Diaphorase inh: inactive; ROMK mod: -3.98; Diaph act CS: inactive; WT yeast gro inh: inactive; ROMK hit retest: 0.066

Results for C=CCOc1ccc(/C=N/NC(=O)CN2CCOCC2)cc1OCC ?
Lmaj promast: inactive; Cl transport mod: inactive; Diaphorase inh: inactive; ROMK mod: inactive; Diaph act CS: inactive; WT yeast gro inh: inactive

Results for CN1CCC(NC(=O)c2cccs2)CC1 ?
Lmaj promast: inactive; Cl transport mod: inactive; Diaphorase inh: inactive; Diaph act CS: inactive; WT yeast gro inh: inactive; ROMK hit retest: inactive

How did Cc1ccc2nc(NC(=O)CCNS(=O)(=O)c3cccs3)sc2c1 do in these assays?
Lmaj promast: inactive; Cl transport mod: inactive; Diaphorase inh: inactive; ROMK mod: inactive; Diaph act CS: inactive; WT yeast gro inh: inactive

How did C=CCn1c(=O)/c(=C/c2ccc(O)cc2)s/c1=C(/C#N)c1nnc2n1CCCCC2 do in these assays?
Lmaj promast: inactive; Diaphorase inh: inactive; ROMK mod: -1.12; Diaph act CS: inactive; WT yeast gro inh: inactive; ROMK hit retest: 0.0533

Results for CC1(C)[C@@H](O)CC[C@]2(C)C3C(O)C=C4[C@H]5C[C@@](C)(C(=O)O)CC[C@]5(C)CC[C@]4(C)[C@]3(C)CC[C@@H]12 (stereo not given in full) ?
Cl transport mod: inactive; ROMK hit retest: inactive

How did N=c1c2c(-c3ccccc3)c(-c3ccccc3)n(Cc3ccco3)c2ncn1CCCn1ccnc1 do in these assays?
Lmaj promast: 100.2; Cl transport mod: inactive; Diaphorase inh: inactive; ROMK mod: -5.57; Diaph act CS: inactive; WT yeast gro inh: inactive; ROMK hit retest: 0.0485

Results for COc1ccc(CCNC(=S)NCc2ccc(Cl)c(Cl)c2)cc1OC ?
Lmaj promast: inactive; Cl transport mod: inactive; Diaphorase inh: inactive; ROMK mod: inactive; Diaph act CS: inactive; WT yeast gro inh: inactive

What do the screens show for `COc1ccccc1NC(=O)c1sc2nc(Cc3ccccc3)cc(C(F)(F)F)c2c1N`?
Lmaj promast: inactive; Cl transport mod: inactive; Diaphorase inh: inactive; ROMK mod: -5.48; Diaph act CS: inactive; WT yeast gro inh: inactive; ROMK hit retest: 0.0476

Results for O=C(CCOc1ccccc1)Nc1ccc([N+](=O)[O-])cc1 ?
Lmaj promast: inactive; Cl transport mod: inactive; Diaphorase inh: inactive; ROMK mod: inactive; Diaph act CS: inactive; WT yeast gro inh: inactive

High-throughput results: PubChem, several laboratories
